Test results reported in ChEMBL document CHEMBL1122064, “Synthesis and biological evaluation of 17-[131I]iodo-9-telluraheptadecanoic acid, a potential imaging agent” (J Med Chem, 1982).

Experiments:
Rattus norvegicus [1] = assay: Distribution of radioactivity in kidneys of Fischer 344 female rat after 30 min of intravenous administration; type: ADME, organism-based, Kidney; details: in vivo, 0.5 h
Rattus norvegicus [2] = assay: Distribution of radioactivity in kidneys of Fischer 344 female rat after 5 min of intravenous administration; type: ADME, organism-based, Kidney; details: in vivo
Outline: (§1)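 In female Fischer 344 rats, each animal received about 2.5 µCi of the 123mTe-labelled fatty acid (sp act. ~16 mCi/mmol) in 6% bovine serum albumin through a lateral tail vein. Four rats were used per time point. Excised organs were rinsed, blotted, weighed and counted on a Ge(Li) analyzer. Results are mean (range) % injected dose per gram.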

Rattus norvegicus [3] = assay: Distribution of radioactivity in kidneys of Fischer 344 female rat after 60 min of intravenous administration; type: ADME, organism-based, Kidney; details: in vivo, 1 h
Rattus norvegicus [4] = assay: Distribution of radioactivity in blood of Fischer 344 female rat after 5 min of intravenous administration; type: ADME, organism-based; details: in vivo; outline: as §1
Rattus norvegicus [5] = assay: Distribution of radioactivity in blood of Fischer 344 female rat after 60 min of intravenous administration; type: ADME, organism-based; details: in vivo, 1 h
Rattus norvegicus [6] = assay: Distribution of radioactivity in liver of Fischer 344 female rat after 30 min of intravenous administration; type: ADME, organism-based; details: in vivo, 0.5 h
Outline: (§2)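 Female Fischer 344 rats, 10-12 weeks, 170-200 g, fed ad libitum. The labelled fatty acid was given in 6% bovine serum albumin via a lateral tail vein under ether anaesthesia. Rats were killed by CO2 anaesthesia and cervical fracture; organs were excised, rinsed, blotted, weighed and counted by Ge(Li) analyzer. Results are mean percent injected dose/g with range.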

Rattus norvegicus [7] = assay: Distribution of radioactivity in liver of Fischer 344 female rat after 60 min of intravenous administration; type: ADME, organism-based; details: in vivo, 1 h; outline: as §2
Rattus norvegicus [8] = assay: Distribution of radioactivity in lungs of Fischer 344 female rat after 30 min of intravenous administration; type: ADME, organism-based, Lung; details: in vivo, 0.5 h; outline: as §2
Rattus norvegicus [9] = assay: Distribution of radioactivity in lungs of Fischer 344 female rat after 5 min of intravenous administration; type: ADME, organism-based, Lung; details: in vivo
Outline: (§3)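 Tracer was the 123mTe-labelled fatty acid, about 2.5 μCi per rat (sp act. ~16 mCi/mmol), given in 6% bovine serum albumin into a lateral tail vein. Female Fischer 344 rats, 10-12 weeks, 170-200 g, four per time point. Excised organs were rinsed, blotted and weighed, then counted by Ge(Li) analyzer, with mean percent injected dose/g and range reported.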

Rattus norvegicus [10] = assay: Distribution of radioactivity in lungs of Fischer 344 female rat after 60 min of intravenous administration; type: ADME, organism-based, Lung; details: in vivo, 1 h; outline: as §2
Rattus norvegicus [11] = assay: Distribution of radioactivity in heart of Fischer 344 female rat after 30 min of intravenous administration; type: ADME, organism-based; details: in vivo, 0.5 h
Rattus norvegicus [12] = assay: Distribution of radioactivity in heart of Fischer 344 female rat after 5 min of intravenous administration; type: ADME, organism-based; details: in vivo; outline: as §1
Rattus norvegicus [13] = assay: Distribution of radioactivity in heart of Fischer 344 female rat after 60 min of intravenous administration; type: ADME, organism-based; details: in vivo, 1 h
Rattus norvegicus [14] = assay: Distribution of radioactivity in blood of Fischer 344 female rat after 30 min of intravenous administration; type: ADME, organism-based; details: in vivo, 0.5 h
Rattus norvegicus [15] = assay: Distribution of radioactivity in liver of Fischer 344 female rat after 5 min of intravenous administration; type: ADME, organism-based; details: in vivo; outline: as §3

SMILES: O=C(O)CCCCCCCC[123Te]CCCCCCCCI
- Distribution of radioactivity (Rattus norvegicus [1]): 1.05 dose g-1
- Distribution of radioactivity (Rattus norvegicus [2]): 1.17 dose g-1
- Distribution of radioactivity (Rattus norvegicus [3]): 0.99 dose g-1
- Distribution of radioactivity (Rattus norvegicus [4]): 0.13 dose g-1
- Distribution of radioactivity (Rattus norvegicus [5]): 0.25 dose g-1
- Distribution of radioactivity (Rattus norvegicus [6]): 2.11 dose g-1
- Distribution of radioactivity (Rattus norvegicus [7]): 1.65 dose g-1
- Distribution of radioactivity (Rattus norvegicus [8]): 0.62 dose g-1
- Distribution of radioactivity (Rattus norvegicus [9]): 0.67 dose g-1
- Distribution of radioactivity (Rattus norvegicus [10]): 0.56 dose g-1
- Distribution of radioactivity (Rattus norvegicus [11]): 2.24 dose g-1
- Distribution of radioactivity (Rattus norvegicus [12]): 1.38 dose g-1
- Distribution of radioactivity (Rattus norvegicus [13]): 1.58 dose g-1
- Distribution of radioactivity (Rattus norvegicus [14]): 0.36 dose g-1
- Distribution of radioactivity (Rattus norvegicus [15]): 3.33 dose g-1
